SIRT5 block – inhibitors of human sirtuin-5 desuccinylase. Purified SirT5, succinyl-peptide AMC, trypsin-coupled fluorescence. inhibition, % at 15 µM. 330,000 compounds, 1.1% hits. AID 652115; in the data active = inhibition above about 15%
PDI inh – PDI (human) enzyme inhibition; P07237; PDI insulin aggregation turbidity, A650, 90 min; inhibition, % at 10 µM; 350,000 compounds, 0.052% hits; AID 588391;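 active = mean inhibition across replicates of 30% or more, whatever share of single replicates reach that level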
S100A4 MyoIIA – blocks human S100A4 binding to myosin IIA peptide; P26447; S100A4/TAMRA-MyoIIA peptide fluorescence polarization; inhibition, % at 10.7 µM; 360,000 compounds, 0.14% hits;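 active = mean inhibition of at least 70% across replicates, with every replicate also reaching that level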
Target sequence (P26447 whole entry, looked up): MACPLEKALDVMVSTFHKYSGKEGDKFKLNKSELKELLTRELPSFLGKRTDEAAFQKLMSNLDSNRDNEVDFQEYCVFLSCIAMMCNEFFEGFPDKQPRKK
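Material: S100A4 monomer protein | Medium: HEPES pH 7.2 with CaCl2, KCl, NaCl, DTT, Triton | Reagent: Labelled myosin peptide probe, 5 nM | Doses: One dose per compound | Times: 5 min incubation before reading | Benchmarks: Neutral control DMSO, positive control TFP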
ERp5 block – blocks human ERp5 reductase activity on insulin. ERp5 insulin aggregation, absorbance 650 nm, 90 min. 350,000 compounds, 0.05% hits. inhibition, % at 9.99 µM. Q15084;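 active = mean replicate inhibition above about 25%, with every replicate also reaching it, limit read from the data, passing the limit was not always enough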
Target sequence (Q15084 whole entry, looked up): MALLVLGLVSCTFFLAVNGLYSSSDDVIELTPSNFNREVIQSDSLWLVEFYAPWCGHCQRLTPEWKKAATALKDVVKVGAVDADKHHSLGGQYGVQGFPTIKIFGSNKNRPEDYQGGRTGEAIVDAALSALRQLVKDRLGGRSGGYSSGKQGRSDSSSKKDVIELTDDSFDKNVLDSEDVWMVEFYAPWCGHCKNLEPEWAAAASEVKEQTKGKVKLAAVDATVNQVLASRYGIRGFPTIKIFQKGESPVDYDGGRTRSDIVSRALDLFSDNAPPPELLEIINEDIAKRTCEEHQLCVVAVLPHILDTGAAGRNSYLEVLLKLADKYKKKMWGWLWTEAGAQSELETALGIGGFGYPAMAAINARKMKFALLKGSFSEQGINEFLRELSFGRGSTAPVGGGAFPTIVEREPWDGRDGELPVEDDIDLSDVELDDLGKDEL
GSIS activator – GLuc luminescence reporter in INS-1E cells, primary screen for activators of glucose-dependent secretion of insulin. activation, % at 16.6 µM. 370,000 compounds, 0.61% hits. INS-1E GLuc reporter insulin secretion, 2-3 h;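 active = lowest replicate activation of at least 40%, so every replicate reaches that level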;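 note: 0% = median of neutral control wells and 100% = median of IBMX positive control wells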
* marks the source's active call; other numbers are inactive results. Most compounds without a hit are left out; they make up all but 1.5% or so of the library.

`CO[C@H]1CN(C)C(=O)c2cc(NC(=O)c3ccc(-c4ccccc4)cc3)ccc2OC[C@@H](C)NC[C@@H]1C` gave SIRT5 block 103*, S100A4 MyoIIA -3 and ERp5 block 6.
For COc1ccc(C[C@H]2CN3C(=NC[C@@H]3C(C)C)N2CCNC(=O)CCC2CCCCC2)cc1 the results were PDI inh -15 and GSIS activator -14.
`COc1ccc(CNC(=O)C2Cc3c(-c4cccc(F)c4)ccnc3O2)cc1OC` (stereo not drawn) gave PDI inh 3, S100A4 MyoIIA -10, ERp5 block 3 and GSIS activator 57*.
For Cc1nnc(N2C(=O)C(O)=C(C(=O)c3ccco3)C2c2cccc([N+](=O)[O-])c2)s1 (stereo not drawn) the results were SIRT5 block 2, PDI inh 4, S100A4 MyoIIA -13, ERp5 block 7 and GSIS activator 48*.
O=C(CCC1CCCCC1)NCCN1C2=NC[C@H](Cc3ccc(O)cc3)N2C[C@H]1Cc1ccc(O)cc1 was read as SIRT5 block -4, PDI inh 34*, S100A4 MyoIIA 0 and ERp5 block 0.
For C[C@H](CO)N1C[C@H](C)[C@H](CN(C)S(=O)(=O)c2cccc(F)c2)Oc2cc(C#CCN(C)C)ccc2S1(=O)=O the results were SIRT5 block 5, S100A4 MyoIIA -10, ERp5 block 4 and GSIS activator 10.
Screening N#Cc1c(-c2ccc(Br)cc2)cc(-c2cccnc2)nc1N returned PDI inh -2 and GSIS activator -1.
Screening CN1[C@@H]2c3ccc(-c4cccnc4)c(=O)n3C[C@H]1[C@H](CO)[C@H]2C(=O)NCCc1ccccc1 returned GSIS activator 4.
O=C(C[C@H]1CC[C@H]2NC[C@H](O)COC[C@@H]2O1)NCCN1CCCCC1 was read as SIRT5 block 9, S100A4 MyoIIA 115*, ERp5 block -2 and GSIS activator 8.
For NCC[C@@H]1CC[C@@H](NC(=O)C2CC2)[C@@H](CO)O1 the results were SIRT5 block -3, S100A4 MyoIIA -25, ERp5 block 4 and GSIS activator 0.
Screening O=C(COc1cccc2ccccc12)N1CCN(c2ccccn2)CC1 returned SIRT5 block 18*, PDI inh 0, S100A4 MyoIIA 3, ERp5 block 2 and GSIS activator -31.
`Cc1cc(C(=O)N/N=C2/CC(C)CC(C)(C)C2)c(C)o1` (stereo not drawn) gave SIRT5 block 41*, PDI inh -3, S100A4 MyoIIA -4, ERp5 block 1 and GSIS activator -8.
Cc1ccc(S(=O)(=O)Nc2ccc3c(c2)C(=O)N([C@@H](C)CO)C[C@@H](C)[C@@H](CN(C)C(=O)Nc2cccc4ccccc24)OCCCC[C@H](C)O3)cc1 was read as SIRT5 block -1, S100A4 MyoIIA 2, ERp5 block -1 and GSIS activator -39.
For Cc1noc(C)c1NC(=O)Nc1ccc2c(c1)C(=O)N([C@@H](C)CO)C[C@H](C)[C@@H](CN(C)S(=O)(=O)c1ccc(F)cc1)O2 the results were SIRT5 block 6, S100A4 MyoIIA -2, ERp5 block 6 and GSIS activator 16.
CC(C)Cc1cc(C(=O)N2CCC(N3CCC(C(=O)N4CCCC4)CC3)CC2)n[nH]1 was read as SIRT5 block 4, PDI inh 2, S100A4 MyoIIA -13 and ERp5 block 4.
`CC(C)(C)c1cc(NCCCn2ccnc2)n2ncc(-c3ccc(Cl)cc3)c2n1` gave PDI inh 11 and GSIS activator 817*.
`COCCOC(=O)N1C(=O)[C@@]2(c3cc(C#CCCO)ccc31)[C@H](C(=O)N1CCN(c3ncccn3)CC1)[C@H]1C(=O)O[C@H](c3ccccc3)[C@H](c3ccccc3)N1[C@@H]2c1ccccc1OCCO` gave SIRT5 block 14, S100A4 MyoIIA -1 and ERp5 block 0.
Screening CCC(Sc1nc2ccncc2[nH]1)C(=O)Nc1ccc(C)c(Cl)c1 (stereo not drawn) returned SIRT5 block -2, PDI inh 1, S100A4 MyoIIA 79*, ERp5 block -5 and GSIS activator -10.
CC(C)C[C@H](NC(=O)c1nc[nH]c1C(=O)NC1CCN(C(=O)OC(C)(C)C)CC1)C(=O)OCc1ccccc1 was read as SIRT5 block -1, PDI inh -6, S100A4 MyoIIA 0, ERp5 block 2 and GSIS activator 1.
Screening CN(C(=O)c1ccc(C#N)cc1)c1nnc(-c2cnccn2)s1 returned SIRT5 block 14, PDI inh 1, S100A4 MyoIIA 1, ERp5 block 2 and GSIS activator 46*.
For C[C@H](CO)N1C[C@H](C)[C@H](CN(C)C(=O)Cc2ccccn2)Oc2ncc(-c3ccncc3)cc2C1=O the results were SIRT5 block 4, S100A4 MyoIIA -2, ERp5 block 2 and GSIS activator 0.
For O=C(c1cccnc1)N1CC(=O)N2[C@H](CO)[C@H](c3ccc(C#CCC4CCCC4)cc3)[C@H]2C1 the results were SIRT5 block -1, S100A4 MyoIIA 5, ERp5 block -5 and GSIS activator -17.
Screening C[C@@H]1CN([C@@H](C)CO)C(=O)c2cc(NS(C)(=O)=O)ccc2O[C@@H](C)CCCCO[C@H]1CN(C)C(=O)c1ccccc1 returned SIRT5 block -6, S100A4 MyoIIA -3, ERp5 block 1 and GSIS activator 12.
CC(C)CC#Cc1ccc2c(c1)O[C@H](CN(C)C(=O)c1cccc(F)c1)[C@@H](C)CN([C@@H](C)CO)S2(=O)=O was read as SIRT5 block 18*, S100A4 MyoIIA 3, ERp5 block -2 and GSIS activator -8.
`N#Cc1ccc(C(=O)NC(=S)N2CCN(C=O)CC2)cc1` gave SIRT5 block 20*, PDI inh 5, S100A4 MyoIIA -1, ERp5 block 2 and GSIS activator 20.
For COc1ccccc1NC(=O)N1C[C@@H](O)COC[C@@H]2O[C@@H](CC(=O)NCCc3ccncc3)CC[C@H]21 the results were SIRT5 block 0, S100A4 MyoIIA -1, ERp5 block -3 and GSIS activator 2.
`COc1cc2c(cc1OC)C(C)N(C(=O)c1ccc(C)o1)CC2` (stereo not drawn) gave SIRT5 block 22*, PDI inh 0, S100A4 MyoIIA -7, ERp5 block -1 and GSIS activator 23.
Screening COC(=O)CCCCCCC(=O)Nc1ccc(NC(=O)CCCC[P+](c2ccccc2)(c2ccccc2)c2ccccc2)cc1 returned SIRT5 block -3, S100A4 MyoIIA 7 and ERp5 block 0.
`O=C(O)c1ccc(S(=O)(=O)N2CCC3(CC2)CC(=O)c2ccccc2O3)cc1` gave SIRT5 block -12, PDI inh -3, S100A4 MyoIIA -4, ERp5 block -1 and GSIS activator 50*.
For COc1ccc(C(=O)Cc2ccc3c(c2)OCO3)c(O)c1 the results were PDI inh -8 and GSIS activator 41*.
For COc1cc2c3nnc(-c4ccc(F)cc4)c-3cn(Cc3ccccc3F)c2cc1OC the results were SIRT5 block -9, PDI inh -5, S100A4 MyoIIA 8, ERp5 block 0 and GSIS activator 12.
For C/C=C/c1ccc([C@H]2[C@@H](CO)N(CC3CCCCC3)[C@@H]2CNC(C)C)cc1 the results were SIRT5 block 19*, S100A4 MyoIIA -6, ERp5 block -4 and GSIS activator -8.

Compound activity deposited in PubChem BioAssay by Broad Institute.
